According to the array DNA melting data of Ke et al. (doi:10.1101/2024.01.08.574731):

Key:
[1] = melting temperature; fluorescence melt of hairpins on a sequencing array, two-state fit, raised by 9.35 °C to match UV melts; conditions: sodium 0.088 M
Method in brief: (§1)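 Library hairpins on a sequenced MiSeq flow cell carried annealed Cy3 and quencher oligos, and their Cy3 fluorescence was imaged in 50 mM Na-HEPES pH 8.0 with 25 mM NaCl, in 2.5 °C steps up to 60 °C. Signals were normalised to Cy3 before quenching and to control constructs. Melting temperature and folding enthalpy were obtained from bootstrapped two-state fits, combined by inverse-variance weighting across four replicates, and the fitted temperatures were then raised by 9.35 °C to match UV melts.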

[2] = folding enthalpy; higher = less favourable; fluorescence melt of hairpins on a sequencing array, two-state fit; conditions: sodium 0.088 M
Method in brief: as §1

GCCGTCGAAAGACTGGC ((((((....))).)))
Tm [1]: 56.4 °C | folding enthalpy [2]: -33.4 kcal/mol

GCCGTCGGAAACAACGGC (((((.(....).)))))
Tm [1]: 53.9 °C | folding enthalpy [2]: -47.5 kcal/mol

GCCGTCGGAAACGACAGC ((.((((....)))).))
Tm [1]: 53 °C | folding enthalpy [2]: -16.6 kcal/mol

GCCGTGACGAAAGTCGGC (((..(((....))))))
Tm [1]: 57.1 °C | folding enthalpy [2]: -23.3 kcal/mol

GCCGTGCGAAAGCATAGC ((..(((....)))..))
Tm [1]: 43.3 °C | folding enthalpy [2]: -13.6 kcal/mol

GCCGTGCGAAAGCATTGC ((..(((....)))..))
Tm [1]: 43.2 °C | folding enthalpy [2]: -12.6 kcal/mol

GCCGTGCGAAAGCGGGGC (((..((....))..)))
Tm [1]: 67.3 °C | folding enthalpy [2]: -34.8 kcal/mol

GCCGTGGGAAACCATGGC (((.(((....))).)))
Tm [1]: 59.4 °C | folding enthalpy [2]: -43.5 kcal/mol

GCCGTGGGAAACTGCGGC ((((..(....)..))))
Tm [1]: 53.9 °C | folding enthalpy [2]: -28.5 kcal/mol

GCCGTTGCGAAAGCAGGC (((..(((....))))))
Tm [1]: 62.3 °C | folding enthalpy [2]: -31.7 kcal/mol

GCCGTTGGAAACAACGAC (.(((((....))))).)
Tm [1]: 46.2 °C | folding enthalpy [2]: -16.9 kcal/mol

GCCTAACCGAAAGGTGGC (((..(((....))))))
Tm [1]: 53.2 °C | folding enthalpy [2]: -23.2 kcal/mol

GCCTACCCGAAAGGGGGC (((..(((....))))))
Tm [1]: 52.4 °C | folding enthalpy [2]: -17.3 kcal/mol

GCCTACCGAAAGGTCGGC (((.(((....))).)))
Tm [1]: 56.5 °C | folding enthalpy [2]: -39.7 kcal/mol

GCCTACGAAAGTACAGGC ((((((....)))..)))
Tm [1]: 47.7 °C | folding enthalpy [2]: -30.7 kcal/mol

GCCTACGAAAGTACCGGC ((((((....)))..)))
Tm [1]: 36.9 °C | folding enthalpy [2]: -25.6 kcal/mol

GCCTACGAAAGTACGGGC ((((((....)))..)))
Tm [1]: 46.3 °C | folding enthalpy [2]: -27.2 kcal/mol

GCCTACGAAAGTACTGGC ((((((....)))..)))
Tm [1]: 40.2 °C | folding enthalpy [2]: -24.4 kcal/mol

GCCTACGAAAGTATAGGC ((((((....)))..)))
Tm [1]: 49.3 °C | folding enthalpy [2]: -25.5 kcal/mol

GCCTACGGAAACGTAGAC (.(((((....))))).)
Tm [1]: 41.8 °C | folding enthalpy [2]: -18.1 kcal/mol

GCCTAGCGAAAGCAAGGC ((((.((....)).))))
Tm [1]: 67.2 °C | folding enthalpy [2]: -29.3 kcal/mol

GCCTAGCGAAAGCGCGGC (((..((....))..)))
Tm [1]: 61.9 °C | folding enthalpy [2]: -18.5 kcal/mol

GCCTAGCGAAAGCTATGC ((.((((....)))).))
Tm [1]: 46.2 °C | folding enthalpy [2]: -23.6 kcal/mol

GCCTAGGGAAACTTGGGC (((.(.(....).).)))
Tm [1]: 36.7 °C | folding enthalpy [2]: -28.3 kcal/mol

GCCTAGTCGAAAGACGGC (((..(((....))))))
Tm [1]: 51.6 °C | folding enthalpy [2]: -21 kcal/mol

GCCTATCCGAAAGGAGGC (((..(((....))))))
Tm [1]: 47.3 °C | folding enthalpy [2]: -20.7 kcal/mol

GCCTCAACGAAAGTTGGC (((..(((....))))))
Tm [1]: 42.9 °C | folding enthalpy [2]: -12.4 kcal/mol

GCCTCACGAAAGTGCGGC (((.(((....))).)))
Tm [1]: 57.7 °C | folding enthalpy [2]: -43.1 kcal/mol

GCCTCACGAAAGTGGGC (((.(((....))))))
Tm [1]: 58.6 °C | folding enthalpy [2]: -33.4 kcal/mol

GCCTCAGGAAACTAAGGC ((((.((....)).))))
Tm [1]: 37.6 °C | folding enthalpy [2]: -27.7 kcal/mol

GCCTCCACGAAAGTGGGC (((..(((....))))))
Tm [1]: 46.9 °C | folding enthalpy [2]: -7.76 kcal/mol

GCCTCCCGAAAGGGGGC (((.(((....))))))
Tm [1]: 67.7 °C | folding enthalpy [2]: -27.1 kcal/mol

GCCTCCGAAAGGAACGGC ((((((....)))..)))
Tm [1]: 46.9 °C | folding enthalpy [2]: -25.3 kcal/mol

GCCTCCGAAAGGAAGGGC ((((((....)))..)))
Tm [1]: 50.2 °C | folding enthalpy [2]: -22.3 kcal/mol

GCCTCCGAAAGGACAGGC ((((((....)))..)))
Tm [1]: 49.8 °C | folding enthalpy [2]: -36.5 kcal/mol

GCCTCCGAAAGGACGGGC ((((((....)))..)))
Tm [1]: 48.6 °C | folding enthalpy [2]: -24.5 kcal/mol

GCCTCCGAAAGGACTGGC ((((((....)))..)))
Tm [1]: 44.4 °C | folding enthalpy [2]: -27.8 kcal/mol

GCCTCCGAAAGGATCGGC ((((((....)))..)))
Tm [1]: 45.3 °C | folding enthalpy [2]: -24.2 kcal/mol

GCCTCCGGAAACGAAGGC ((((.((....)).))))
Tm [1]: 48.8 °C | folding enthalpy [2]: -28.3 kcal/mol

GCCTCCGGAAACGGAAGC ((.((((....)))).))
Tm [1]: 45.9 °C | folding enthalpy [2]: -22.7 kcal/mol

GCCTCGCGAAAGCAACGC ((.(.((....)).).))
Tm [1]: 23.4 °C | folding enthalpy [2]: -5.96 kcal/mol

GCCTCGCGAAAGCAGGGC (((..((....))..)))
Tm [1]: 60.8 °C | folding enthalpy [2]: -20.6 kcal/mol

GCCTCGCGAAAGCCCGGC (((..((....))..)))
Tm [1]: 42.8 °C | folding enthalpy [2]: -17.8 kcal/mol

GCCTCGCGAAAGCGCAGC ((..(((....)))..))
Tm [1]: 39.8 °C | folding enthalpy [2]: -9.54 kcal/mol

GCCTCGCGAAAGCGGCGC ((..(((....)))..))
Tm [1]: 58.5 °C | folding enthalpy [2]: -16.4 kcal/mol
